Data reported in ChEMBL document CHEMBL1137805, “In vitro cytotoxicity of the protoberberine-type alkaloids” (2001).

Tests used:
Format in all cases: functional
[1] = Cytotoxicity against human colon cancer cells; settings: Cancer cell lines
Procedure, shortened: (§1)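 Subpanel values are mean GI50 over the panel's strains of each tumour type: breast 5, colon 6, lung 6 or 7, ovarian 5, stomach 6. […] Cells were grown in RPMI 1640 with 5% FBS at 37 °C under 5% CO2.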

[2] = Cytotoxicity against human lung cancer cells; settings: Cancer cell lines; procedure, shortened: as §1
[3] = Cytotoxicity against human breast cancer cells; settings: Cancer cell lines; procedure, shortened: as §1
[4] = Cytotoxicity against human ovarian cancer cells; settings: Cancer cell lines; procedure, shortened: as §1
[5] = Cytotoxicity against human stomach cancer cells; settings: Cancer cell lines; procedure, shortened: as §1
[6] = system: MKN-28; test: Cytotoxicity against human MKN28 cells
Procedure, shortened: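 Each line was grown in RPMI 1640 with 5% FBS and penicillin ([…]) at 37 °C under 5% CO2. Cells were plated, attached overnight, and exposed to drug for 48 h. Sulforhodamine B staining was read at 525 nm, with control, test and time-zero absorbances. % growth = 100×(T−T0)/(C−T0), or […] T<T0. GI50 is the concentration giving 50% growth.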

[7] = Cytotoxicity against human CNS cancer cells; settings: Cancer cell lines

Compound | GI50 [1] | GI50 [2] | GI50 [3] | GI50 [4] | GI50 [5] | GI50 [6] | GI50 [7]
CCCCCCc1c2[n+](cc3c(OC)c(OC)ccc13)CCc1cc(OC)c(OC)cc1-2 [13-HEXYLPALMATINE] | 1820 nM | 2140 nM | 1050 nM | 2880 nM | 3470 nM | < 2690 nM | 2950 nM
COc1cccc2c1C(=O)c1c(O)c3c(c(O)c1C2=O)C[C@@](O)(C(=O)CO)C[C@@H]3O[C@H]1C[C@H](N)[C@H](O)[C@H](C)O1 [DOXORUBICIN] | 2550 nM | 400 nM | 1820 nM | 4350 nM | 5820 nM | – | –
COc1cc(Br)c2cc3[n+](c(-c4ccccc4)c2c1OC)CCc1cc2c(cc1-3)OCO2 | 1550 nM | 2190 nM | 1000 nM | 2450 nM | 1910 nM | < 2690 nM | 2000 nM
CCCCc1c2c(OC)c(OC)cc(Br)c2cc2[n+]1CCc1cc3c(cc1-2)OCO3 | 1110 nM | 1540 nM | 520 nM | 1380 nM | 1290 nM | < 2690 nM | 1910 nM
CCCCCCc1c2[n+](cc3c(OC)c(OC)ccc13)CCc1cc3c(cc1-2)OCO3 | 720 nM | 490 nM | 760 nM | 1170 nM | 760 nM | 830 nM | 1200 nM
CCCCc1c2[n+](cc3c(OC)c(OC)ccc13)CCc1cc3c(cc1-2)OCO3 | 2510 nM | 1780 nM | 6310 nM | 5250 nM | 3900 nM | < 2690 nM | 3710 nM
CO[C@@]12[C@H](COC(N)=O)C3=C(C(=O)C(C)=C(N)C3=O)N1C[C@@H]1N[C@@H]12 [MITOMYCIN] | 180 nM | 23 nM | 34 nM | 120 nM | 100 nM | – | –
CCCCCCc1c2c(OC)c(OC)cc(Br)c2cc2[n+]1CCc1cc3c(cc1-2)OCO3 | 440 nM | 410 nM | 310 nM | 480 nM | 340 nM | 410 nM | 410 nM
